Measurements taken from ChEMBL document CHEMBL3872268, “3-Amino-thieno[2,3-b]pyridines as microtubule-destabilising agents: Molecular modelling and biological evaluation in the sea urchin embryo and human cancer cells” (Bioorg Med Chem, 2017).
Calls of active or inactive are those of the source.

Columns and labels:
[1] = test system: Paracentrotus lividus; test: Induction of microtubule destabilization in sea urchin embryo assessed as alteration at later stages of development
[2] = test system: Paracentrotus lividus; test: Induction of microtubule destabilization in sea urchin embryo assessed as cleavage arrest exposed for 8 to 20 mins after fertilization and 45 to 55 mins before first mitotic cycle completion measured 2.5 to 5.5 hrs after fertilization
Procedure, shortened: (§1)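 Gametes were obtained by intracoelomic injection of 0.5 M KCl, and eggs were fertilised in filtered seawater. Embryos were cultured at room temperature with paddle agitation (60 rpm), as a monolayer at up to 2000 embryos/mL. Eggs were exposed 8–20 min post-fertilisation to 2-fold decreasing concentrations (10 mM DMSO stock diluted 10-fold in EtOH). Cleavage was scored microscopically at 2.5–5.5 h. The read-out was the threshold concentration, in duplicate.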

[3] = test system: Paracentrotus lividus; test: Induction of microtubule destabilization in sea urchin embryo assessed as developmental retardation at later stages of development
[4] = test system: Paracentrotus lividus; test: Induction of microtubule destabilization activity in sea urchin free-swimming blastulae assessed as embryo spinning measured after 0.25 to 20 hrs; conditions: Blastula
Procedure, shortened: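 Free-swimming blastulae just after hatching (8–10 h post-fertilisation) were cultured in filtered seawater at room temperature. They were treated with 2-fold decreasing concentrations (DMSO stock diluted 10-fold in EtOH; final DMSO ≤0.05%, EtOH ≤1%). Spinning and lack of forward movement were observed by light microscopy after 15 min to 20 h. The value is the effective threshold concentration, from duplicate measurements.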

[5] = Growth inhibition of human NCI60 cells at 10 uM incubated for 48 hrs by sulforhodamine B assay relative to control; type: functional; conditions: NCI60, 48 h, read-out: GI
Procedure, shortened: (§2)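 NCI Developmental Therapeutics Program panel of sixty human tumour cell lines. Compounds were screened first at a single 10 μM dose (percent growth inhibition), and dose-response curves were run for active ligands. GI50 is the concentration giving 50% growth inhibition, reported as the mean across the 60 lines.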

[6] = test system: Paracentrotus lividus; test: Induction of microtubule destabilization in sea urchin embryo assessed as cleavage alteration exposed 8 to 20 mins after fertilization and 45 to 55 mins before first mitotic cycle completion measured 2.5 to 5.5 hrs after fertilization; procedure, shortened: as §1
[7] = Growth inhibition of human NCI60 cells incubated for 48 hrs by sulforhodamine B assay; type: functional; conditions: NCI60, 48 h; procedure, shortened: as §2
[8] = test system: Paracentrotus lividus; test: Induction of microtubule destabilization in sea urchin embryo assessed as formation of tuberculate eggs for 8 to 20 mins after fertilization and 45 to 55 mins before first mitotic cycle completion measured 2.5 to 5.5 hrs after fertilization
Procedure, shortened: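 Sea urchin gametes were obtained by intracoelomic 0.5 M KCl injection, and embryos were cultured in filtered seawater at room temperature at up to 2000 embryos/mL. Fertilised eggs were exposed to 2-fold decreasing concentrations from 10 mM DMSO stocks diluted 10-fold in 96% EtOH. Final DMSO was kept ≤0.05% and EtOH ≤1%. Microscopic scoring gave the EC, the threshold causing 100% cleavage alteration, in duplicate.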

| Structure (SMILES) | Activity [1] | EC [2] [µM] | Activity [3] | EC [4] [µM] | inhibition of growth at 10 µM [5] [%] | EC [6] [µM] | GI50 [7] [nM] | Activity [8] |
| --- | --- | --- | --- | --- | --- | --- | --- | --- |
| COc1ccccc1-c1ccc2c(N)c(C(=O)c3ccc4c(c3)OCO4)sc2n1 | Active | > 4 | Active | > 4 | 37.4 | > 4 | 5130 |  |
| N#Cc1cc2c(N)c(C(=O)c3ccc(Cl)cc3)sc2nc1N | Active | > 4 | Active | > 4 | 0.5 | > 4 |  |  |
| Nc1c(C(=O)c2ccc3c(c2)OCO3)sc2nc3c(c(C(F)(F)F)c12)CCCC3 | Active | > 4 | Active | > 4 |  | > 4 |  |  |
| Cc1ccc2c(N)c(C(=O)c3ccc(Cl)cc3)sc2n1 |  | > 4 |  | > 4 | 18.4 | 0.5 |  |  |
| COc1ccc(C(=O)c2cc(OC)c(OC)c(OC)c2)cc1O [PHENSTATIN] |  | 0.05 |  | 0.5 |  | 0.01 | 60 |  |
| Cc1ccc(C(=O)c2sc3nc4c(cc3c2N)CCCC4)c(C)c1 |  | 0.2 |  | > 5 | 78.9 | 0.05 | 280 | Active |
| Cc1cc(C)c2c(N)c(C(=O)c3ccc4c(c3)OCCO4)sc2n1 |  | > 4 |  | > 4 | 2 | 1 |  |  |
| Cc1cccc(NC(=O)c2sc3nc4c(cc3c2N)CCC4)c1C |  | 0.5 |  | 5 |  | 0.05 |  |  |
| Cc1ccc(C(=O)c2sc3nc(C)ccc3c2N)cc1 |  | 4 |  | > 10 |  | 1 |  | Active |
| COc1ccc(C(=O)c2sc3nc4c(cc3c2N)N2CCC4CC2)cc1OC | Active | > 4 | Active | > 4 | 11.7 | > 4 |  |  |
| Nc1c(C(=O)Nc2ccccc2)sc2nc3c(cc12)CCCCC3 |  | 0.04 |  | 0.2 |  | 0.01 |  |  |
| COc1ccc(C(=O)c2sc3nc(-c4ccccc4OC)ccc3c2N)cc1OC |  |  |  |  | 43.5 |  | 7940 |  |
| Cc1ccc(C(=O)c2sc3nc4c(cc3c2N)CCCC4)cc1 |  | 2 |  | > 4 | 16.4 | 0.02 |  | Active |
| Nc1c(C(=O)c2ccc(Br)cc2)sc2ncccc12 |  | > 4 |  | > 4 |  | 1 |  |  |
| COC(=O)Nc1nc2cc(C(=O)c3cccs3)ccc2[nH]1 [NOCODAZOLE] |  | 0.001 |  | 0.1 |  | 0.005 | 38.9 |  |
| Cc1cccc(NC(=O)c2sc3nc4c(cc3c2N)CCCC4)c1C |  | 0.1 |  | 0.5 |  | 0.01 |  |  |
| COc1ccc(C(=O)c2sc3nc4c(cc3c2N)CCCC4)cc1 |  | > 4 |  | > 5 |  | 0.5 |  |  |
| Nc1c(C(=O)c2ccc3c(c2)OCO3)sc2nc3c(cc12)CCCC3 |  | 0.5 |  | > 5 |  | 0.025 |  | Active |
| Nc1c(C(=O)Nc2cccc(C(F)(F)F)c2)sc2nc3c(cc12)CCCCC3 |  | > 4 |  | > 4 |  | > 4 |  |  |

| Structure (SMILES) | Activity [1] | EC [2] [µM] | Activity [3] | EC [4] [µM] | inhibition of growth at 10 µM [5] [%] | EC [6] [µM] | GI50 [7] [nM] | Activity [8] |
| --- | --- | --- | --- | --- | --- | --- | --- | --- |
| COc1ccc(C(=O)c2sc3nc4c(c(-c5ccncc5)c3c2N)CCCC4)cc1OC | Active | > 4 | Active | > 4 |  | > 4 |  |  |
| N#Cc1cc2c(N)c(C(=O)c3ccc(F)cc3)sc2nc1N |  | > 4 |  | > 4 |  | 4 |  |  |
| COc1ccc(C(=O)c2sc3nc4c(cc3c2N)N2CCC4CC2)cc1 | Active | > 4 | Active | > 4 | 11.5 | > 4 |  |  |
| CN1CCc2nc3sc(C(=O)c4ccccc4)c(N)c3cc2C1 | Active | > 4 | Active | > 4 | 13.3 | 4 |  |  |
| Nc1c(C(=O)Nc2ccccc2)sc2nc3c(cc12)CCCC3 |  | 0.05 |  | 0.2 |  | 0.01 |  |  |
| COc1ccc(C(=O)c2sc3nc(N)c(C#N)cc3c2N)cc1OC |  | > 4 |  | > 4 | 4.6 | 4 |  |  |
| Nc1c(C(=O)c2ccc(Cl)cc2)sc2nc3c(cc12)CCCC3 |  | > 4 |  | > 4 | 7.8 | 0.5 |  |  |
| Cc1cc(C)c2c(N)c(C(=O)c3ccc(Br)cc3)sc2n1 |  | > 4 |  | > 4 |  | > 4 |  |  |
| Nc1c(C(=O)c2ccc3c(c2)OCO3)sc2nc(-c3ccncc3)ccc12 | Active | > 4 | Active | > 4 |  | > 4 |  |  |
| COc1ccc(C(=O)c2sc3nc(C)cc(C)c3c2N)cc1OC |  | > 4 |  | > 4 | 14.2 | > 4 |  |  |
| Nc1c(C(=O)c2ccc(Br)cc2)sc2nc3c(cc12)CCCC3 |  | > 4 |  | > 4 | 8.1 | 0.5 |  |  |
| Nc1c(C(=O)c2ccc(F)cc2)sc2nc3c(cc12)CCCC3 |  | > 4 |  | > 4 | 26.7 | 0.2 |  |  |
| Cc1ccc(C(=O)c2sc3nc4c(cc3c2N)CCC4)cc1 |  | > 4 |  | > 4 |  | 0.2 |  |  |
| Nc1c(C(=O)c2ccc(Br)cc2)sc2nc3c(cc12)CCC3 |  | > 4 |  | > 4 | 19.3 | 1 |  |  |
| COc1ccc(C(=O)c2sc3nc4c(c(-c5ccccc5)c3c2N)CCCC4)cc1OC | Active | > 4 | Active | > 4 |  | > 4 |  |  |
| Nc1c(C(=O)c2ccccc2)sc2nc3c(cc12)CCCC3 |  | 0.2 |  | 0.5 |  | 0.02 |  |  |
| COc1ccc(C(=O)c2sc3nc(-c4ccncc4)ccc3c2N)cc1OC |  | > 4 |  | > 4 | 17.1 | 4 |  |  |
| Nc1c(C(=O)c2ccccc2)sc2nc3c(cc12)N1CCC3CC1 |  | > 4 |  | > 4 | 7.3 | > 4 |  |  |
